The test concerns the target Aldo-keto reductase family 1 member B1 (Rattus norvegicus, UniProt P07943). Kind of test: Inhibitory activity against aldose reductase in rat lens. In short, it runs like this: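 Rat lens enzyme: 100 lenses from frozen rat eyes homogenized in distilled water and centrifuged at 5 °C; the supernatant was brought to 40% ammonium sulfate saturation and the freshly prepared supernatant was used. NADPH loss was read at 340 nm for 3 min.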

These results are taken from ChEMBL document CHEMBL1125579, “Relative structure-inhibition analyses of the N-benzoyl and N-(phenylsulfonyl) amino acid aldose reductase inhibitors” (J Med Chem, 1991).

One may read the IC50 as the concentration needed to halve the response being measured. High values mean lower potency, low ones higher potency. `O=C(O)CN(C(=O)c1cccc2ccccc12)c1ccccc1` registered a half-maximal inhibitory concentration (IC50) of 8.5 µM.

With `O=C(O)CN(C(=O)c1ccccc1)c1ccccc1`, the half-maximal inhibitory concentration (IC50) stood at 6.3 µM. The IC50 values of the last two molecules are within 1.5-fold of each other.

The molecule `O=C(O)CN(C(=O)c1ccc(NC(=O)c2ccccc2)cc1)c1ccccc1` gave an IC50 of 0.24 µM.

Consider `O=C(O)CNC(=O)c1ccc(NC(=O)c2ccccc2)cc1`, for which the IC50 worked out at 9.6 µM.

`CN(CC(=O)O)C(=O)c1ccc(NC(=O)c2ccccc2)cc1` had an IC50 of 2.8 µM.

In the case of `O=C(O)CN(C(=O)c1ccc2ccccc2c1)c1ccccc1`, the 50% inhibitory concentration (IC50) is 19 µM.

`O=C(O)CNC(=O)c1cccc2ccccc12` showed a 50% inhibitory concentration (IC50) of 220 µM.

The molecule `CN(CC(=O)O)C(=O)c1ccc(F)cc1` had a half-maximal inhibitory concentration (IC50) of 8.8 µM.

As for `COc1ccc(C(=O)N(CC(=O)O)c2ccccc2)cc1`, the 50% inhibitory concentration (IC50) stood at 3.2 µM.

Regarding `O=C(O)CN(C(=O)c1ccc(F)cc1)c1ccccc1`, the IC50 worked out at 8.2 µM.

In the case of `CN(CC(=O)O)C(=O)c1ccccc1`, the midpoint of inhibition, the IC50, lay at 23 µM.

For the molecule `COc1ccc(C(=O)N(C)CC(=O)O)cc1`, it took 6.7 µM to reach half-maximal inhibition (IC50).

Consider `CN(CC(=O)O)C(=O)c1cccc2ccccc12`, for which the IC50 is 40 µM.

In the case of `Cc1ccc(C(=O)N(C)CC(=O)O)cc1`, inhibition was half-maximal at 13 µM (IC50).

In the case of `O=C(O)CNC(=O)c1cccc(NC(=O)c2ccccc2)c1`, the IC50 is 49 µM.

As for `Nc1ccc(C(=O)N(CC(=O)O)c2ccccc2)cc1`, the half-inhibitory concentration (IC50) is 12 µM.

`CN(CC(=O)O)C(=O)c1ccc(N)cc1`: it took 11 µM to reach half-maximal inhibition (IC50). This IC50 and that of the molecule before are within 1.5-fold of each other.

Molecule `O=C(O)CNC(=O)c1ccc(NC(=O)CCc2ccccc2)cc1` registered an IC50 of 45 µM.

Consider `CN(CC(=O)O)C(=O)c1ccc2ccccc2c1`, for which the IC50 is 19 µM.

Take `CN(CC(=O)O)C(=O)c1ccc([N+](=O)[O-])cc1`: it took 26 µM to reach half-maximal inhibition (IC50).

Take `Cc1ccc(C(=O)N(CC(=O)O)c2ccccc2)cc1`: the half-maximal inhibitory concentration (IC50) amounted to 3.7 µM.

Consider `O=C(O)CNC(=O)c1ccc(NC(=O)Cc2ccccc2)cc1`, for which the concentration for half-maximal inhibition (IC50) amounted to 21 µM.

As for `O=C(O)CN(C(=O)c1ccc([N+](=O)[O-])cc1)c1ccccc1`, the IC50 is 0.56 µM.

In turn, `O=C(O)CNC(=O)c1ccc2ccccc2c1` came in with an IC50 of 70 µM.
